Data set [1] can be described thus: Stability in human OVCAR-3 cells expressing androgen receptor assessed as assessed as compound degradation at 0.01 to 5 uCi/mL up to 24 hrs by silica gel instant thin layer chromatography. The format is ADME, cell-based. The conditions noted are these: read-out: Activity.
The nature of data set [2]: Stability in human OVCAR-3 cells expressing androgen receptor assessed as half life at 0.01 to 5 uCi/mL by silica gel instant thin layer chromatography. The format is ADME, cell-based.
Data set [3] has as its system OVCAR-3. The data set can be described thus: Antitumor activity against human OVCAR-3 cells xenografted in athymic NCr mouse administered 12 days after tumor implantation at a escalating dose of 5 uCi, ip of day 1, 20 uCi, ip on day 2, 15 uCi, ip on day 3 measured 5 weeks after implantation. The data set is classed as functional, organism-based. The note with it: tested as the 125I-labelled form. For orientation: A xenograft is tissue or cells of one species grown in another, often human tumour cells in immunodeficient mice.

Data set [4] has as its system OVCAR-3. Description: Antitumor activity against human OVCAR-3 cells xenografted in athymic NCr mouse at 14 uCi, ip administered 12 days after tumor implantation as single dose measured 5 weeks after implantation. The data set is classed as functional, organism-based. The conditions noted are these: tested as the 125I-labelled form. In short, it runs like this:
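Athymic NCr-nu/nu female mice bearing ip OVCAR-3 implants; compound given ip either as one 14 μCi/mouse dose or as three escalating daily doses of 5, 10 and 15 μCi/mouse (total 30 μCi); tumor response assessed at necropsy.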

A short description of data set [5]: Stability in mouse serum assessed as intact compound remaining at 10 to 20 uCi/mL after 60 mins by reversed phase HPLC analysis. The data set is classed as ADME, cell-free. The note with it: read-out: Stability. In short, it runs like this:
(§1)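 After 60 min incubation in human, rabbit or mouse serum, incubation mixtures were extracted. Extracts were run on C18 reverse-phase HPLC with H2O/CH3CN, both with 0.07% TFA: 100% aqueous for 10 min, then 0–95% CH3CN over 30 min, held 20 min. Intact radioactive compound was distinguished from degradation product against nonradioactive reference standards.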

A short description of data set [6]: Stability in human serum assessed as intact compound remaining at 10 to 20 uCi/mL after 60 mins by size-exclusion HPLC analysis. The data set is classed as ADME, cell-free. The note with it: read-out: Stability. In outline:
(§2)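 Radioiodinated compound incubated 60 min with human, rabbit or mouse serum, or with purified human SHBG. Aliquots analysed on a TSK3000 size-exclusion column: 0.1 M potassium phosphate/0.1 M Na2SO4 (1:1, pH 6.8) for 20 min, then 0–40% CH3CN over 20 min, held 30 min, 0.7 mL/min. Protein-bound versus free radioactivity read from the peaks.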
Background: SEC sorts molecules by how far they enter the pores of the column.

Data set [7] is described as follows: Stability in rabbit serum assessed as intact compound remaining at 10 to 20 uCi/mL after 60 mins by reversed phase HPLC analysis. The conditions noted are these: read-out: Stability. The data set is classed as ADME, cell-free, Oryctolagus cuniculus. In short, it runs like this:
as §1

Data set [8] deals with T1, Albumin (Mus musculus, UniProt P07724). The data set can be described thus: Binding affinity to mouse serum albumin at 10 to 20 uCi/mL after 60 mins by size-exclusion HPLC analysis. The data set is classed as ADME. The note with it: isolated protein, 1 h. In outline:
as §2

A short description of data set [9]: Stability in rabbit serum assessed as intact compound remaining at 10 to 20 uCi/mL after 60 mins by size-exclusion HPLC analysis. The note with it: read-out: Stability. The format is ADME, cell-free, Oryctolagus cuniculus. In outline:
as §2

In data set [10] the target is Albumin (Oryctolagus cuniculus, UniProt P49065). The data set can be described thus: Binding affinity to rabbit serum albumin at 10 to 20 uCi/mL after 60 mins by size-exclusion HPLC analysis. The note with it: isolated protein, 1 h. The format is ADME. In outline:
as §2

The target in data set [11] is Albumin (Homo sapiens, UniProt P02768). The data set can be described thus: Binding affinity to human serum albumin at 10 to 20 uCi/mL after 60 mins by size-exclusion HPLC analysis. The note with it: isolated protein, 1 h. The data set is classed as ADME. In outline:
as §2

The target in data set [12] is T1, Albumin. The data set can be described thus: Binding affinity to mouse serum albumin at 10 to 20 uCi/mL after 60 mins by reversed phase HPLC analysis. The format is ADME. The note with it: isolated protein, 1 h.
The nature of data set [13]: Stability in human serum assessed as intact compound remaining at 10 to 20 uCi/mL after 60 mins by reversed phase HPLC analysis. The data set is classed as ADME, cell-free. The note with it: read-out: Stability. In short, it runs like this: as §1
For data set [14], the target named is T2, Sex hormone-binding globulin (Homo sapiens, UniProt P04278).
T2 sequence (P04278 whole entry): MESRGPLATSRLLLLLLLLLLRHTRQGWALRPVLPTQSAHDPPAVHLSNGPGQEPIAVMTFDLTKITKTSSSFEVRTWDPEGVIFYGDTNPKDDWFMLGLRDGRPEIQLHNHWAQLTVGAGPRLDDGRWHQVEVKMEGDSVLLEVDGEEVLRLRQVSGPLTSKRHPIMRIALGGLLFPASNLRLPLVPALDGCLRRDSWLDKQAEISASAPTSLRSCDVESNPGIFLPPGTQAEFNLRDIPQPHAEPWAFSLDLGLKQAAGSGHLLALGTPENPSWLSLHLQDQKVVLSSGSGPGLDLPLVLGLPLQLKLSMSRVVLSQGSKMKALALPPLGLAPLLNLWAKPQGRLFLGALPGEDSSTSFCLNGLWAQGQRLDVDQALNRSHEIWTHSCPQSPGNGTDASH
The data set can be described thus: Binding affinity to human sex hormone binding globulin at 10 to 20 uCi up to 6 hrs by reversed phase HPLC analysis. The format is ADME.

In data set [15] the target is T2, Sex hormone-binding globulin. The data set can be described thus: Binding affinity to human sex hormone binding globulin at 10 to 20 uCi up to 6 hrs by size-exclusion HPLC analysis. The format is ADME.
Data set [16] can be described thus: Stability in mouse serum assessed as intact compound remaining at 10 to 20 uCi/mL after 60 mins by size-exclusion HPLC analysis. The format is ADME, cell-free. The note with it: read-out: Stability. In short, it runs like this: as §2

Active and inactive are the calls of the source. No cut-off for these calls is given here.

What is called half-life is the time in which the quantity being followed falls by half.

T1 sequence (P07724 whole entry): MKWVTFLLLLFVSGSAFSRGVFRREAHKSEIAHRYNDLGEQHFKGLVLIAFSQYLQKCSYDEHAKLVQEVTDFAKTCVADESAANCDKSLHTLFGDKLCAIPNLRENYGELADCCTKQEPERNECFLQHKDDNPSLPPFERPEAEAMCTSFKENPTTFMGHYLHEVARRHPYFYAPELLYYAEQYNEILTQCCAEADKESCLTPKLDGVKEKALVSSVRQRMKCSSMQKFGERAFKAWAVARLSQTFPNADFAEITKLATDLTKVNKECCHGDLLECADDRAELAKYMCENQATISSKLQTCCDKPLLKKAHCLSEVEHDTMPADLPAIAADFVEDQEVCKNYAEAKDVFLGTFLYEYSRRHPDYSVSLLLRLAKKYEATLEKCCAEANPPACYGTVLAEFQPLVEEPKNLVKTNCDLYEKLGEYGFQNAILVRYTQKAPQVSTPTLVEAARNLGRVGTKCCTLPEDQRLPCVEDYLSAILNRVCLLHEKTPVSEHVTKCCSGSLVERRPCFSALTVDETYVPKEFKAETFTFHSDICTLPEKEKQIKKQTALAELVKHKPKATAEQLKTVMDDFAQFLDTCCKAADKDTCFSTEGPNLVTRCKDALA
Chain of Albumin (Homo sapiens, UniProt P02768) (P02768 whole entry): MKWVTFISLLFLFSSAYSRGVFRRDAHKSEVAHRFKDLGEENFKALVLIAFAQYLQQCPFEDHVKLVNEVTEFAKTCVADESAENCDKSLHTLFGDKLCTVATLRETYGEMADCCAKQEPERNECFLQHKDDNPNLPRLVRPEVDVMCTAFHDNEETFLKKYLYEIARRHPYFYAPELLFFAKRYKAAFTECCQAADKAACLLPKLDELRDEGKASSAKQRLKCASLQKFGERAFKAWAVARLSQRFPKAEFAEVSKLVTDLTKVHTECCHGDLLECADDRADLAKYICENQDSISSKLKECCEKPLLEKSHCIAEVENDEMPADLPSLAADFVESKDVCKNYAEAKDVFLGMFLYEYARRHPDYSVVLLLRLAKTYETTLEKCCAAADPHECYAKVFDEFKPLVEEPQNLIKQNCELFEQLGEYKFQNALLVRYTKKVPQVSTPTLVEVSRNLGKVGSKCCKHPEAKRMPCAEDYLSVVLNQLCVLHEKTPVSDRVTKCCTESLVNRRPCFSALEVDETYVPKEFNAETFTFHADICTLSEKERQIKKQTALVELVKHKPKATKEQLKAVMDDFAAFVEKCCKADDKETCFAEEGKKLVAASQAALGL
Chain of Albumin (Oryctolagus cuniculus, UniProt P49065) (P49065 whole entry): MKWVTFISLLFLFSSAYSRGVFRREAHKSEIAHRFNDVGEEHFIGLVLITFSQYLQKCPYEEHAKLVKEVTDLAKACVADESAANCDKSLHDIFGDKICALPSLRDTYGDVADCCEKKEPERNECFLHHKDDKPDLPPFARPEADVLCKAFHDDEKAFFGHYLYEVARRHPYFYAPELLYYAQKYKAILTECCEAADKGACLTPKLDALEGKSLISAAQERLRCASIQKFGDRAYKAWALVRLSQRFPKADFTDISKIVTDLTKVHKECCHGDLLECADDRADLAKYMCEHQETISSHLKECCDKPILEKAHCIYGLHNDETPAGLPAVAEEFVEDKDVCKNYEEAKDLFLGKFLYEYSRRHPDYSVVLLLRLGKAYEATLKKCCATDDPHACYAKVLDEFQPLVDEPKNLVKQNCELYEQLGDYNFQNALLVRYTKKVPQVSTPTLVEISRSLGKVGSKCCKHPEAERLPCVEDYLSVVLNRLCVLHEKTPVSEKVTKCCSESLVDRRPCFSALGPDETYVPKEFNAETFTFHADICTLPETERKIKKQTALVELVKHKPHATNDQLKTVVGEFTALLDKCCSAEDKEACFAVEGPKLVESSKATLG

For the molecule `C[C@]12CCC(=O)C[C@@H]1CC[C@@H]1[C@@H]2CC[C@]2(C)[C@@H](OC(=O)CCC(=O)O[C@H]3C[C@H](n4cc([123I])c(=O)[nH]c4=O)O[C@@H]3CO)CC[C@@H]12`, the metabolised at 24 h in data set [1] was greater than 70%. The half-life in [2] was 13.2 h.
For the molecule `C[C@]12CCC(=O)C[C@@H]1CC[C@@H]1[C@@H]2CC[C@]2(C)[C@@H](OC(=O)CCC(=O)O[C@H]3C[C@H](n4cc(I)c(=O)[nH]c4=O)O[C@@H]3CO)CC[C@@H]12`, the outcome with OVCAR-3 [3] and with OVCAR-3 [4] was inactive.
With `CCOC(=O)CCC(=O)O[C@H]1C[C@H](n2cc([125I])c(=O)[nH]c2=O)O[C@@H]1CO`, the remaining at 1 h was less than 2% in data set [5]; greater than 90% in data set [6]; less than 2% in data set [7]; less than 2% in data set [9]; greater than 90% in data set [13]; less than 2% in data set [16]. Further, the Activity entry (at Albumin [8]; on Albumin [10]; at Albumin [11]; on Albumin [12]; in [14]; in data set [15]) was “Not Active” throughout.
`O=c1[nH]c(=O)n([C@H]2C[C@H](O)[C@@H](COP(=O)(O)O)O2)cc1[125I]`: the remaining at 1 h in data set [6], in [7], in data set [9] and in data set [13] was 30% each time. Also, the Activity entry (at Albumin [8]; at Albumin [10]; at Albumin [11]; at Albumin [12]; in data set [14]; in [15]) was “Not Active” in each case.

The record behind these values is ChEMBL document CHEMBL1155242, “Radiolabeled 5-iodo-3'-O-(17beta-succinyl-5alpha-androstan-3-one)-2'-deoxyuridine and its 5'-monophosphate for imaging and therapy of androgen receptor-positive cancers: synthesis and biological evaluation” (J Med Chem, 2009).
